In brackets after ≈: the same amount, converted by molar mass.
Key:
[1] = Partition coefficient log P by shake flask method; type: physicochemical; settings: octanol/water
Outline: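 Shake flask in n-octanol/phosphate buffer pH 7.4. Compound-saturated octanol shaken with an equal volume of buffer for 24 h at 25 °C, then left 30 min to separate. Both phases quantified by UV against calibration plots.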

[2] = Aqueous solubility at pH. 4; type: physicochemical
[3] = Chemical stability assessed as half life of hydrolysis at pH 2; type: physicochemical; settings: buffer
Outline: (§1)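 Compound dissolved in preheated HCl buffer pH 2 or isotonic phosphate buffer pH 7.4 and held at 37 °C. Pseudo-first-order rate constants taken from semilog plots of concentration versus time.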

[4] = Chemical stability assessed as half life of hydrolysis at pH 7.4; type: physicochemical; settings: buffer; outline: as §1
[5] = Stability in presence of 80% human plasma assessed as half life; type: ADME, cell-free
Outline: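 Citrated human plasma diluted 4:1 with isotonic phosphate buffer pH 7.4 (80% plasma), preheated, shaken at 37 °C. Compound added from a 1 mg/ml stock; samples at intervals diluted and read at 253 nm for released BPA. Rate constant and t½ taken from the linear part of the log BPA concentration versus time plot.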

[6] = Antioxidant activity in stomach assessed as superoxide dismutase activity measured per mg of protein (RVb = 325.40 +/- 69 U); type: functional
[7] = Antioxidant activity in stomach assessed as catalase activity measured per mg of protein (RVb = 28.38 +/- 2.85 U); type: functional
[8] = Antioxidant activity in stomach assessed as lipid peroxidation measured per mg of protein (RVb = 4.61 +/- 1.28 nmole); type: functional, tissue-based
[9] = Antioxidant activity in stomach assessed as myeloperoxidase activity relative to control; type: functional
Outline: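 Stomach homogenate from ulcer-study rats (0.01 M phosphate buffer), spun 10,000 rpm, 10 min, 10 °C. Supernatant mixed with o-phenylenediamine (660 µg/ml) and started with 300 mM H2O2; A492 read every 30 s for 5 min. ΔOD/min expressed as % of control activity.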

[10] = test system: Mus musculus; assay: Analgesic activity in mouse assessed as inhibition of acetic acid-induced writhing at 10 mg/kg, po relative to control; type: functional
Outline: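 Male LACCA mice (25–35 g), fasted overnight, dosed orally in 0.5% CMC (0.1 ml/10 g) 1 h before 1% acetic acid, 10 ml/kg i.p. Writhes counted over 20 min starting 3 min post-challenge. % inhibition = (1 − Nt/Nc) × 100 versus vehicle controls. Mean ± SE of five experiments.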

[11] = test system: Rattus norvegicus; assay: Toxicity in Sprague-Dawley rat assessed as ulcer index at dose molar equivalent to 54 mg/kg, po; type: organism-based; set-up: dose 54 mg/kg, route oral; settings: in vivo
Outline: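 Overnight-fasted Sprague-Dawley rats given oral doses equimolar to BPA 54 mg/kg; vehicle controls. Killed 4 h after dosing; stomachs opened along greater curvature, saline-washed and scored: 0 none, 1 punctiform <1 mm, 3 filiform <5 mm, 4 punctiform >1 mm or filiform >5 mm. Mean ± SE of five experiments.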

[12] = test system: Rattus norvegicus; assay: Antiinflammatory activity in Sprague-Dawley rat assessed as reduction in carrageenan-induced paw edema at dose molar equivalent to 15 mg/kg, po after 4 hrs (RVb = 78.4+/- 2.53%); set-up: scale not given: the % may be the effect or the level left
[13] = test system: Rattus norvegicus; assay: Antiinflammatory activity in Sprague-Dawley rat assessed as reduction in carrageenan-induced paw edema at dose molar equivalent to 15 mg/kg, po after 5 hrs (RVb = 65.2+/- 1.96%); set-up: scale not given: the % may be the effect or the level left
[14] = test system: Rattus norvegicus; assay: Antiinflammatory activity in Sprague-Dawley rat assessed as reduction in carrageenan-induced paw edema at dose molar equivalent to 15 mg/kg, po after 2 hrs (RVb = 68.8 +/- 2.06%); set-up: scale not given: the % may be the effect or the level left
[15] = test system: Rattus norvegicus; assay: Antiinflammatory activity in Sprague-Dawley rat assessed as reduction in carrageenan-induced paw edema at dose molar equivalent to 15 mg/kg, po after 3 hrs (RVb = 81.1+/- 2.43 %); set-up: scale not given: the % may be the effect or the level left

SMILES	logP [1]	solubility [2]	half-life [3]	half-life [4]	half-life [5]	Activity [6]	Activity [7]	Activity [8]	Activity [9]	inhibition in vivo at 10 mg/kg [10]	UI [11]	Activity [12]	Activity [13]	Activity [14]	Activity [15]
COc1cc(OC)c2c(=O)c(OC(=O)Cc3ccc(-c4ccccc4)cc3)c(-c3ccc(OC)c(OC)c3)oc2c1	3.95	14.5 µg/mL (≈ 26.2 µM)	> 100 h	> 38 h	0.33 h	223 U/mg protein	22.4 U/mg protein	6.42 nM	118.93%	62.4%	0.45	31.6%	33.1%	34.2%	37.5%
O=C(O)Cc1ccc(-c2ccccc2)cc1 [FELBINAC]						26.2 U/mg protein	3.52 U/mg protein	22.6 nM	238.47%	68.6%	6.2	25.2%	29.1%	26.9%	26.5%

— ChEMBL document CHEMBL1165896, “Design, synthesis and evaluation of mutual prodrug of 4-biphenylacetic acid and quercetin tetramethyl ether (BPA-QTME) as gastrosparing NSAID” (Eur J Med Chem, 2010)
